Experiments:
IκBα phosphorylation = assay: Immunoblot analysis of p-IκBα in A.f-infected BMDMs; assay type: cell-based, mouse; conditions: unprimed WT BMDMs incubated with NF-κB inhibitor during fungal infection
Summary of the method: (§1)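 Bone-marrow-derived macrophages from C57BL/6-background mice, 3×10^6 cells in DMEM with 10% FBS and 1% penicillin–streptomycin, left unprimed and given the NF-κB inhibitor class test compound. They were then infected with A. fumigatus A1160 conidia (malt-agar slants, 1 week) at MOI 20. Cells were lysed in 1× RIPA, and 15 μg protein was separated by SDS-PAGE, transferred to PVDF and probed for p-IκBα, total IκBα and IRF1 with HRP detection. Representative of ≥3 independent experiments.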

IRF1 = assay: Immunoblot analysis of IRF1 in A.f-infected BMDMs; assay type: cell-based, mouse; conditions: unprimed WT BMDMs incubated with NF-κB inhibitor during fungal infection
Summary of the method: as §1

In the case of `Cc1ccc(S(=O)(=O)/C=C/C#N)cc1` [Bay 11-7082], the “phosphorylation of IκBα” value (IκBα phosphorylation) is reported as “reduced” and the IRF1 induction (IRF1) is reported as “reduced”.

Reference: PMC6619501 (Nature microbiology, 2018)
